Assay outcomes from PubChem.
SENP1 inh – blocks the human SENP1 SUMO protease catalytic domain. Q9P0U3. recombinant SENP1 catalytic domain, CyPet-SUMO1-YPet FRET cleavage. inhibition, % at 10 µM. hit rate 0.21% among 360,000;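 active = inhibition at least 30% at 10 µM, raw YFP signal under a set limit, fluorescence ratio 0.5 to 1.5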;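 also: 0% = enzyme with DMSO and 100% = no enzyme wells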
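Controls: no-enzyme wells low, DMSO-plus-enzyme wells high control. Test system: human recombinant His6-tagged SENP1 catalytic domain enzyme. Reagent: SFCypet-SUMO1-SFYpet FRET protein substrate, 25 nM final. Doses: one dose per compound, 10 µM, 0.5% DMSO. Detection: FRET, CFP and YFP emission. Timing: 50 min reaction at room temperature.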
Myeloid diff MLP – myeloid differentiation induction. ER-HoxA9 myeloid progenitors, lysozyme-GFP differentiation, flow cytometry. calls only at 10 µM. hit rate 1% among 360,000;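 active = normalized GFP-positive differentiation at or above the plate's own cutoff, the solvent-only control mean plus 3 SD; inconclusive = no clear call, values can overlap the other calls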;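 also: cells exposed to compound for four days before flow analysis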
MT1-MMP act inh – blocks activation of human MT1-MMP; hit rate 0.061% among 360,000; GFP/RFP ratio change, % at 20 µM; P50281; AID 651647; HT1080 RFP-PRO-GFP cells, GFP/RFP ratio fluorescence, overnight; percent of plate control window, DMSO zero;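 active = GFP/RFP ratio change of at least 30% with cell ATP level not reduced by more than half and red fluorescence within 50% of control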
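system = RFP-PRO-GFP reporter HT1080 cells | dosing = 20 µM single dose, 1% DMSO | timing = overnight cell settling, then overnight compound exposure, 37 °C, 5% CO2 | read-out basis = GFP/RFP fluorescence ratio | controls = DMSO and RFP-L50D-GFP cell wells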
DAGLB inh – blocks human DAGLB lipase activity | Q8NCG7 | HEK293T DAGLB membrane lysate, EnzChek fluorogenic substrate | inhibition, % at 5.17 µM | hit rate 0.059% among 340,000 | AID 504411; in the data active = inhibition above about 34%;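 also: 0% = enzyme with vehicle and 100% = wells lacking enzyme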
Target sequence (Q8NCG7 whole entry, looked up): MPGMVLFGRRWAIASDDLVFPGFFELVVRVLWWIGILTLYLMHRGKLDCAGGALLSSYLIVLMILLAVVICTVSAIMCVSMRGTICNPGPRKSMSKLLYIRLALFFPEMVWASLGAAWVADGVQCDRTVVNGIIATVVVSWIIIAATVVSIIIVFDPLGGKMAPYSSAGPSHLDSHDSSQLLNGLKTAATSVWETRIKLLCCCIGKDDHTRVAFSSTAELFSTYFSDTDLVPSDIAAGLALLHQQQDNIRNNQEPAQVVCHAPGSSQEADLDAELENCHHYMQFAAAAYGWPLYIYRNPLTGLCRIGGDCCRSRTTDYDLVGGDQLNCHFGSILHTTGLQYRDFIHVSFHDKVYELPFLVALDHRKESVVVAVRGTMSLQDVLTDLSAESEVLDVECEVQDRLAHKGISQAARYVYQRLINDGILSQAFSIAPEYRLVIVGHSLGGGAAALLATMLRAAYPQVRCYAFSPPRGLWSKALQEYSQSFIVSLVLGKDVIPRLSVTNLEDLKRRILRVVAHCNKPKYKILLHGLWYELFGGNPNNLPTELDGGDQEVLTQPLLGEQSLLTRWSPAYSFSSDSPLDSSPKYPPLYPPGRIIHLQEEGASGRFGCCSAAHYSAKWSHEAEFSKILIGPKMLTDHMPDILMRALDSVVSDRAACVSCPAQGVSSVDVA
beta cell repl – induces beta-cell replication in MIN6 cells. MIN6 cells proliferation, ATPlite luminescence, 48 h; cells starved in 0.2% serum; 100% = growth in 10% serum. proliferation, % at 10 µM. hit rate 0.29% among 330,000. AID 2380;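 active = compounds whose signal lies at least 3.5 SD above the mean of all wells on their plate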;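 also: 0% = DMSO-treated cells in low-serum medium and 100% = 10% serum control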
NRP1-CendR mod – alters CendR peptide binding to human NRP-1 | O14786 | FAM-RPARPAR peptide binding to NRP-1, fluorescence polarization | inhibition, % at 25 µM | hit rate 0.85% among 360,000;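 active = inhibition or corrected inhibition above about 18%, plus a signal ratio from 0.5 to 1.5, limit read from the data, passing the limit was not always enough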
SENP1 inh conf – SENP1 (human) inhibition, single concentration confirmation; shares compounds with SENP1 inh; recombinant SENP1, CyPet-SUMO1-YPet FRET cleavage; inhibition, % at 10 µM; hit rate 34% among 520; AID 651678; in the data active = inhibition mostly above about 35%, no sharp cut-off; inactive = mostly below about 32%;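 also: 0% = enzyme with DMSO and 100% = no enzyme control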
SENP1 kin conf – SENP1 (human) inhibition, kinetic confirmation; AID 651690; shares compounds with SENP1 inh; hit rate 26% among 520; inhibition, % at 10 µM; recombinant SENP1, CyPet-SUMO1-YPet FRET kinetic cleavage; in the data active = inhibition mostly above about 32%, no sharp cut-off; inactive = mostly below about 29%;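 also: 0% = DMSO with enzyme and 100% = no enzyme substrate only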
Numbers without * were called inactive; i = inactive; ? = inconclusive; nt = no result shown; + = active, no number. Sampled rows, rich in hits. Any-hit rate of the full collection: about 2.4%.

SMILES	SENP1 inh	Myeloid diff MLP	MT1-MMP act inh	DAGLB inh	beta cell repl	NRP1-CendR mod	SENP1 inh conf	SENP1 kin conf
NC(=O)C1CCN(C(=O)CCn2c(=O)oc3ccccc32)CC1	33*	i	-43	2	2	-60	4	-4
COc1cccc(-c2sc3ccccc3c2-c2ccc(OCCN3CCCC3)cc2)c1	-3	i	-5	1	-6	17	nt	nt
Cc1ccc(S(=O)(=O)CCSc2nc(C)cc(C(F)(F)F)c2C#N)cc1	72*	+	-21	-12	-4	-65	22	16
C=CCNc1nc(-c2ccc([N+](=O)[O-])cc2)cs1	50*	i	9	3	0	1	29	16
COc1cc(/C=C2\SC(=Nc3c(C)n(C)n(-c4ccccc4)c3=O)NC2=O)ccc1O	42*	i	-28	0	nt	-68	59*	41*
NC(=O)N/N=C/c1ccc(N2CCOCC2)s1	47*	i	0	1	0	-109	75*	52*
CN1CCN(c2sc(S(C)(=O)=O)nc2S(=O)(=O)c2ccc(Cl)cc2)CC1	2	i	-4	-1	4	12	nt	nt
COc1ccc(OC)c(CCNC(=O)C2CCN(c3ncnc4c3nc3n4CCCCC3)CC2)c1	0	i	3	1	2	8	nt	nt
Cc1ccc(-n2cnc3sc(C)c(C)c3c2=O)cc1	37*	i	4	-3	2	2	-14	1
O=C1CCC[C@@H]2C[C@@]3(C[C@@H]4CCN1[C@H]24)Nc1cc([N+](=O)[O-])ccc1NC3=NC1CCCCC1	70*	i	-10	24	nt	-48	32	23
O=C1C2=C(SCCS2)C(=O)N1CCCO	54*	i	-5	1	-3	2	48*	29
COc1cc(-c2oc3cc(O)cc(O)c3c(=O)c2O[C@@H]2O[C@H](COC3O[C@@H](C)[C@H](O)[C@@H](O)[C@H]3O)[C@@H](O)[C@H](O)[C@H]2O)ccc1O (stereo partly specified)	8	i	4	-4	-4	-9	nt	nt
CCOC1=C2[C@@H](CN(S(=O)(=O)c3ccc(C)cc3)[C@H]2c2ccccc2F)[C@H]2C(=O)N(CC)C(=O)[C@H]2C1	13	i	2	nt	nt	-15	nt	nt
Nc1c(C(=O)O)ccc2c1C(=O)c1ccccc1C2=O	5	i	31	30	-1	5	nt	nt
CCc1ccc(NC(=S)/N=C(\N)Nc2nc(C)c3cc(CC)ccc3n2)cc1	-2	?	-11	-14	-5	0	nt	nt
Cc1coc(NC(=O)CSc2nc(-c3ccncc3)cc(C(F)(F)F)c2C#N)n1	66*	i	-155	0	3	-34	45*	28*
O=[N+]([O-])c1ccc(-c2cn3c(n2)SCC3)cc1	31*	i	7	nt	-1	9	9	9
COc1ccc2c(c1)c1nc3ccccc3nc1n2CCn1c(=O)oc2ccccc21	54*	i	-20	-1	3	-21	131*	83*
O=c1[nH]c2cc([N+](=O)[O-])ccc2c2cc(Br)ccc12	33*	i	-7	12	nt	5	25	14
Nc1cc(=O)n(Cc2ccccc2)c(=O)n1-c1ccc(F)cc1	-1	i	1	1	1	-4	nt	nt
Oc1ccc(C=NN=C2c3ccccc3-c3ccccc32)c(O)c1	71*	i	-2	0	nt	-79	78*	51*
C/C=C(\C)C(=O)NCCN1C2=NC[C@H](C)N2C[C@@H]1Cc1ccc(OC)cc1	1	i	-2	0	-3	3	nt	nt
CC(C)[C@H](NC(=O)c1ccco1)C(=O)OCC(=O)Nc1ccccc1OC(F)F	0	i	-2	-3	1	-8	nt	nt
CCOc1cc(/C=N/NC(N)=O)ccc1OCC(=O)Nc1ccc(C)c(C)c1	2	i	4	0	-2	-1	nt	nt
O=[N+]([O-])c1ccc(Nc2ccccc2O)c([N+](=O)[O-])c1	50*	+	-34	14	nt	-82	31	17
SMILES	SENP1 inh	Myeloid diff MLP	MT1-MMP act inh	DAGLB inh	beta cell repl	NRP1-CendR mod	SENP1 inh conf	SENP1 kin conf
COCCN(C(=S)Nc1cc(C)cc(C)c1)C(C)c1ccco1 (stereo unspecified)	4	i	-6	-10	0	6	nt	nt
O=C(NC[C@@H]1CCCO1)c1cccc2c1C(=O)c1ccc(N3CCOCC3)cc1S2(=O)=O	76*	i	-6	5	3	-44	64*	41*
CCCCNC(=O)C[C@@H]1C[C@@]2(C(=O)OCC)CCCC=C2N(Cc2ccccc2)C1=O	-2	i	11	nt	nt	3	nt	nt
COc1cc(-c2cnc3c(NC(C)=O)cc(-c4ccc(N5CCN(C)CC5)cc4)cn23)cc(OC)c1OC	34*	nt	-1	nt	nt	-23	12	-1
CCNC(=O)C(=O)NCC1OCCCN1S(=O)(=O)c1ccc(F)cc1C (stereo unspecified)	1	?	-1	-3	0	4	nt	nt
CCN1C(=O)c2cccc3c(NC(=O)C4CCCCC4)ccc1c23	40*	i	11	0	2	-51	20	30*
C=CCOc1c(Br)cc(/C=C2\SC(=Nc3ccccc3)NC2=O)cc1OC	42*	i	-55	-3	-5	-3	25	20
Cc1ccc(Cl)cc1-c1cc(C(=O)NCc2ccc(C(F)(F)F)cc2)[nH]n1	1	i	2	nt	nt	-5	nt	nt
CCN(CC)c1nc2cc(C)ccc2cc1/C=C(\C#N)C(N)=O	79*	i	-20	8	-2	-61	58*	33
C/C(=N\NC(=O)c1ccc(C)cc1C)c1ccc2c(c1)Nc1ccccc1S2	61*	i	9	9	-3	-4	6	-6
CC(c1ccco1)N(C(=O)c1cccs1)c1ccccn1 (stereo unspecified)	30*	i	4	5	4	-3	-6	6
CCCCNC(=O)c1c(O)c2cccc3c2n(c1=O)CCC3	-1	i	1	1	-3	1	nt	nt
COc1cccc(N=Cc2ccc(O)cc2O)c1	36*	i	-54	1	-1	-72	17	11
CC(=O)Oc1ccc(/C=C/c2nc3ccccc3c(=O)o2)cc1	52*	i	4	-3	-4	-18	-33	-22
